For 9 compounds, MIC, Dose and dose excreted results are on record in ChEMBL document CHEMBL1148273, “Vancomycin disulfide derivatives as antibacterial agents” (Bioorg Med Chem Lett, 2004).

One data set has as its system Enterococcus faecium. Kind of data set: Minimal inhibitory concentration was evaluated against VanA Fm […]. It counts as functional.
The next data set has as its system Enterococcus faecalis. Description: Minimal inhibitory concentration was evaluated against VanA Fs[…]. The data set is classed as functional.
For data set [1], the system named is Staphylococcus aureus. Description: Minimal inhibitory concentration was evaluated against Staphylococcus aureus MSSA (ATCC 13709). The data set is classed as functional. The method in brief: (§1)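 MICs were determined by the NCCLS broth microdilution method. The strain panel included MSSA ATCC 13709, VanA E. faecium KPB-01, VanA E. faecalis MGH-01 and VanB ATCC 51575.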

Data set [2] relates to Staphylococcus aureus. Description: Minimal inhibitory concentration was evaluated against methicillin-resistant Staphylococcus aureus (ATCC 33591). It counts as functional. In short, it runs like this: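 NCCLS broth microdilution susceptibility test, in vitro, against the MRSA strain ATCC 33591 as part of a Gram-positive panel with MSSA and vancomycin-resistant enterococci. Read-out is the minimal inhibitory concentration.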

Another data set concerns Enterococcus sp. Description: Minimal inhibitory concentration was evaluated against VanB (ATCC 51575). The data set is classed as functional, enterococcus strain. In short, it runs like this:
as §1

Data set [3] concerns Rattus norvegicus. Description: Compound was evaluated for percent dose tissue distribution 24 hours after a 50 mg/kg dose was administered intravenously in liver. It counts as ADME, organism-based. More on the design: dose 50 mg/kg, route intravenous. To be noted: in vivo, iv. In short, it runs like this: (§2)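 Male Sprague–Dawley rats were given a single intravenous dose of 50 mg/kg. Tissue or urine levels were determined 24 h after dosing.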

Data set [4] has as its system Rattus norvegicus. Description: Compound was evaluated for tissue distribution 24 hours after a 50 mg/kg dose was administered intravenously in rat kidney. It counts as ADME, organism-based. Also noted: dose 50 mg/kg, route intravenous. To be noted: in vivo, iv. In short, it runs like this:
as §2

Data set [5] can be described thus: Compound was evaluated for tissue distribution 24 hours after a 50 mg/kg dose was administered intravenously in urine. The data set is classed as ADME, organism-based. More on the design: dose 50 mg/kg, route intravenous. As to conditions: rat, iv. In short, it runs like this:
as §2

For data set [6], the system named is Rattus norvegicus. Description: Compound was evaluated for percent dimer tissue distribution 24 hours after a 50 mg/kg dose was administered intravenously in urine. It counts as ADME, organism-based. To be noted: in vivo, iv. Also noted: dose 50 mg/kg, route intravenous. The method in brief: (§3)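 Male Sprague–Dawley rats were dosed intravenously at 50 mg/kg and urine was sampled 24 h later. The metabolite percentage was calculated from the peak area ratio of the metabolite peak to the parent peak.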

In data set [7] the test system is Rattus norvegicus. Description: Compound was evaluated for percent thiol tissue distribution 24 hours after a 50 mg/kg dose was administered intravenously in urine. It counts as ADME, organism-based. Also noted: dose 50 mg/kg, route intravenous. As to conditions: in vivo, iv. The method in brief:
as §3

Converted amounts (≈) assume the structure as drawn.

Broadly, the MIC is the smallest concentration in the dilution series that meets the test's criterion for growth inhibition. As for `CCCCCCCCCCSSCCNC1(C)CC(OC2C(Oc3c4cc5cc3Oc3ccc(cc3Cl)[C@@H](O)[C@@H](NC(=O)[C@@H](CC(C)C)NC)C(=O)N[C@@H](CC(N)=O)C(=O)N[C@H]5C(=O)N[C@H]3C(=O)N[C@H](C(=O)N[C@H](C(=O)O)c5cc(O)cc(O)c5-c5cc3ccc5O)[C@H](O)c3ccc(c(Cl)c3)O4)OC(O)C(O)C2O)OC(C)C1O` (stereo not given in full), the MIC is 3.1 µg/mL (≈ 1.86 µM) in the data set with Enterococcus faecium; 3.1 µg/mL (≈ 1.86 µM) with Enterococcus faecalis; 1.2 µg/mL (≈ 0.72 µM) in the data set with Staphylococcus aureus [1]; 2.4 µg/mL (≈ 1.44 µM) with Staphylococcus aureus [2]; 0.6 µg/mL (≈ 0.36 µM) against Enterococcus sp..
In the case of `CCCCCCCCCCNCCN[C@@]1(C)C[C@H](O[C@@H]2[C@@H](Oc3c4cc5cc3Oc3ccc(cc3Cl)[C@@H](O)[C@@H](NC(=O)[C@@H](CC(C)C)NC)C(=O)N[C@@H](CC(N)=O)C(=O)N[C@H]5C(=O)N[C@H]3C(=O)N[C@H](C(=O)N[C@H](C(=O)O)c5cc(O)cc(O)c5-c5cc3ccc5O)[C@H](O)c3ccc(c(Cl)c3)O4)O[C@@H](CO)[C@H](O)[C@@H]2O)O[C@H](C)[C@H]1O`, the Dose is on record as 37% in the data set on Rattus norvegicus [3] and 22% with Rattus norvegicus [4]. The same compound yielded a dose excreted at 24 h in data set [5] of 16%. Besides, the MIC in the data set on Enterococcus faecium was 4.1 µg/mL (≈ 2.51 µM); in the data set on Enterococcus faecalis, 3.6 µg/mL (≈ 2.21 µM); against Staphylococcus aureus [1], 0.4 µg/mL (≈ 0.245 µM); against Staphylococcus aureus [2], 0.4 µg/mL (≈ 0.245 µM); against Enterococcus sp., 1.8 µg/mL (≈ 1.1 µM).
`CCCCCCCCCSSCCN[C@@]1(C)C[C@H](O[C@@H]2[C@@H](Oc3c4cc5cc3Oc3ccc(cc3Cl)[C@@H](O)[C@@H](NC(=O)[C@@H](CC(C)C)NC)C(=O)N[C@@H](CC(N)=O)C(=O)N[C@H]5C(=O)N[C@H]3C(=O)N[C@H](C(=O)N[C@H](C(=O)O)c5cc(O)cc(O)c5-c5cc3ccc5O)[C@H](O)c3ccc(c(Cl)c3)O4)O[C@@H](CO)[C@H](O)[C@@H]2O)O[C@H](C)[C@H]1O`: the MIC against Enterococcus faecium came out at 6.3 µg/mL (≈ 3.78 µM); with Enterococcus faecalis, 3.1 µg/mL (≈ 1.86 µM); against Staphylococcus aureus [1] it was 0.3 µg/mL (≈ 0.18 µM); in the data set with Staphylococcus aureus [2] it was 0.6 µg/mL (≈ 0.36 µM); against Enterococcus sp., 1.2 µg/mL (≈ 0.72 µM).
On to `CCCCCCCCSSCCCN[C@@]1(C)C[C@H](O[C@@H]2[C@@H](Oc3c4cc5cc3Oc3ccc(cc3Cl)[C@@H](O)[C@@H](NC(=O)[C@@H](CC(C)C)NC)C(=O)N[C@@H](CC(N)=O)C(=O)N[C@H]5C(=O)N[C@H]3C(=O)N[C@H](C(=O)N[C@H](C(=O)O)c5cc(O)cc(O)c5-c5cc3ccc5O)[C@H](O)c3ccc(c(Cl)c3)O4)O[C@@H](CO)[C@H](O)[C@@H]2O)O[C@H](C)[C@H]1O`, for which the Dose with Rattus norvegicus [6] was 15%; in the data set on Rattus norvegicus [3], 4.9%; with Rattus norvegicus [7], 2.3%; in the data set with Rattus norvegicus [4], 0.5%. The dose excreted at 24 h in data set [5] was 1%. For the same compound, the MIC against Enterococcus faecium was found to be 4.7 µg/mL (≈ 2.82 µM); against Enterococcus faecalis, 3.8 µg/mL (≈ 2.28 µM); with Staphylococcus aureus [1], 3.1 µg/mL (≈ 1.86 µM); against Staphylococcus aureus [2], 0.4 µg/mL (≈ 0.24 µM); with Enterococcus sp. it was 1.8 µg/mL (≈ 1.08 µM).
In the case of `CN[C@H](CC(C)C)C(=O)N[C@H]1C(=O)N[C@@H](CC(N)=O)C(=O)N[C@H]2C(=O)N[C@H]3C(=O)N[C@H](C(=O)N[C@H](C(=O)O)c4cc(O)cc(O)c4-c4cc3ccc4O)[C@H](O)c3ccc(c(Cl)c3)Oc3cc2cc(c3O[C@H]2O[C@@H](CO)[C@H](O)[C@H](O)[C@@H]2OC2C[C@](C)(NCCCSSCCCN[C@]3(C)C[C@@H](O[C@H]4[C@H](Oc5c6cc7cc5Oc5ccc(cc5Cl)[C@@H](O)[C@@H](NC(=O)[C@@H](CC(C)C)NC)C(=O)N[C@@H](CC(N)=O)C(=O)N[C@H]7C(=O)N[C@H]5C(=O)N[C@H](C(=O)N[C@H](C(=O)O)c7cc(O)cc(O)c7-c7cc5ccc7O)[C@H](O)c5ccc(c(Cl)c5)O6)O[C@H](CO)[C@@H](O)[C@H]4O)O[C@@H](C)[C@@H]3O)[C@H](O)[C@@H](C)O2)Oc2ccc(cc2Cl)[C@H]1O` (stereo not given in full), the MIC was found to be 6.3 µg/mL (≈ 2.07 µM) against Enterococcus faecium; 12.5 µg/mL (≈ 4.11 µM) in the data set on Enterococcus faecalis; 6.3 µg/mL (≈ 2.07 µM) with Staphylococcus aureus [1]; 18.8 µg/mL (≈ 6.17 µM) in the data set on Staphylococcus aureus [2]; 4.7 µg/mL (≈ 1.54 µM) against Enterococcus sp..
Regarding `CCCCCCCCCCCCCN[C@@]1(C)C[C@H](O[C@@H]2[C@@H](Oc3c4cc5cc3Oc3ccc(cc3Cl)[C@@H](O)[C@@H](NC(=O)[C@@H](CC(C)C)NC)C(=O)N[C@@H](CC(N)=O)C(=O)N[C@H]5C(=O)N[C@H]3C(=O)N[C@H](C(=O)N[C@H](C(=O)O)c5cc(O)cc(O)c5-c5cc3ccc5O)[C@H](O)c3ccc(c(Cl)c3)O4)O[C@@H](CO)[C@H](O)[C@@H]2O)O[C@H](C)[C@H]1O`, the Dose is 70% in the data set with Rattus norvegicus [3] and 3.4% with Rattus norvegicus [4]. In addition, the dose excreted at 24 h in [5] came to 0.4%. In addition, the MIC was 4.1 µg/mL (≈ 2.51 µM) against Enterococcus faecium; 3.8 µg/mL (≈ 2.33 µM) against Enterococcus faecalis; 2.8 µg/mL (≈ 1.72 µM) against Staphylococcus aureus [1]; 1.5 µg/mL (≈ 0.919 µM) against Staphylococcus aureus [2]; 1.6 µg/mL (≈ 0.981 µM) with Enterococcus sp..
Take `CCCCCCCCSSCCN[C@@]1(C)C[C@H](O[C@@H]2[C@@H](Oc3c4cc5cc3Oc3ccc(cc3Cl)[C@@H](O)[C@@H](NC(=O)[C@@H](CC(C)C)NC)C(=O)N[C@@H](CC(N)=O)C(=O)N[C@H]5C(=O)N[C@H]3C(=O)N[C@H](C(=O)N[C@H](C(=O)O)c5cc(O)cc(O)c5-c5cc3ccc5O)[C@H](O)c3ccc(c(Cl)c3)O4)O[C@@H](CO)[C@H](O)[C@@H]2O)O[C@H](C)[C@H]1O`: the MIC in the data set on Enterococcus faecium came out at 6.3 µg/mL (≈ 3.81 µM); against Enterococcus faecalis, 4.7 µg/mL (≈ 2.84 µM); with Staphylococcus aureus [1], 0.2 µg/mL (≈ 0.121 µM); in the data set on Staphylococcus aureus [2] it was 0.2 µg/mL (≈ 0.121 µM); in the data set on Enterococcus sp. it was 2.4 µg/mL (≈ 1.45 µM).
For the compound `CCCCCCCCCSSCCCN[C@@]1(C)C[C@H](O[C@@H]2[C@@H](Oc3c4cc5cc3Oc3ccc(cc3Cl)[C@@H](O)[C@@H](NC(=O)[C@@H](CC(C)C)NC)C(=O)N[C@@H](CC(N)=O)C(=O)N[C@H]5C(=O)N[C@H]3C(=O)N[C@H](C(=O)N[C@H](C(=O)O)c5cc(O)cc(O)c5-c5cc3ccc5O)[C@H](O)c3ccc(c(Cl)c3)O4)O[C@@H](CO)[C@H](O)[C@@H]2O)O[C@H](C)[C@H]1O`, the MIC in the data set on Enterococcus faecium is 4.1 µg/mL (≈ 2.44 µM); in the data set with Enterococcus faecalis it was 3.6 µg/mL (≈ 2.14 µM); in the data set with Staphylococcus aureus [1] it was 0.6 µg/mL (≈ 0.357 µM); against Staphylococcus aureus [2], 1.2 µg/mL (≈ 0.714 µM); against Enterococcus sp., 1.8 µg/mL (≈ 1.07 µM).
In the case of `CN[C@H](CC(C)C)C(=O)N[C@H]1C(=O)N[C@@H](CC(N)=O)C(=O)N[C@H]2C(=O)N[C@H]3C(=O)N[C@H](C(=O)N[C@H](C(=O)O)c4cc(O)cc(O)c4-c4cc3ccc4O)[C@H](O)c3ccc(c(Cl)c3)Oc3cc2cc(c3O[C@@H]2O[C@H](CO)[C@@H](O)[C@H](O)[C@H]2O[C@H]2C[C@](C)(N)[C@H](O)[C@H](C)O2)Oc2ccc(cc2Cl)[C@H]1O` [VANCOMYCIN], the MIC is over 256 µg/mL in the data set with Enterococcus faecium, over 256 µg/mL in the data set on Enterococcus faecalis, 0.7 µg/mL (≈ 0.483 µM) with Staphylococcus aureus [1] and over 256 µg/mL in the data set on Enterococcus sp..
